Reference: ChEMBL document CHEMBL1155469, “Peptide nucleic acids conjugated to short basic peptides show improved pharmacokinetics and antisense activity in adipose tissue” (J Med Chem, 2010)
The source made the active and inactive calls. The calls are words filed in the database; no cut-off is given here.

Legend:
[1] = system: BCL1; test: Inhibition of CD40 protein expression in mouse BCL1 cells after 62 hrs by Western blotting; type: functional, cell-based; settings: BCL1, 62 h
[2] = system: Mus musculus; test: Inhibition of IR expression in Balb/C mouse adipose tissue assessed as upregulation of IR-A transcript at 6.0 umol/kg, ip administered thrice a week for 2 weeks measured 48 hrs after last dose by […]; type: functional
Procedure, shortened: (§1)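 Male Balb/c mice, n=4 per group, dosed i.p. in PBS and sacrificed 48 h after last dose. Liver, kidney and adipose tissue homogenised at once in 4 M guanidine isothiocyanate, 25 mM EDTA, 50 mM Tris-HCl pH 6. RNA purified on columns and run by fluorescence-based quantitative RT-PCR. Target transcript levels normalised to cyclophilin A and expressed relative to saline-treated controls.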

[3] = system: Mus musculus; test: Acute toxicity in Balb/C mouse assessed as change in plasma chemistry at 1.5 to 6.0 umol/kg, ip administered thrice a week for 2 weeks measured 48 hrs after last dose; type: organism-based; settings: in vivo
Procedure, shortened: (§2)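 Male Balb/c mice aged 6–8 weeks, n=4 per group, dosed i.p. with compound suspended in PBS and filter sterilized, 10 ul/g body weight. Body weight tracked throughout the live phase. Under isoflurane anaesthesia, terminal cardiac-puncture bleed; serum taken for transaminases and other chemistries. Sacrifice by cervical dislocation 48 h after last dose, with liver and spleen weighed at necropsy. Kidneys examined by histopathology.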

[4] = system: Mus musculus; test: Acute toxicity in Balb/C mouse assessed as reduction in body weight at 1.5 to 6.0 umol/kg, ip administered thrice a week for 2 weeks measured 48 hrs after last dose; type: organism-based; settings: in vivo; procedure, shortened: as §2
[5] = system: Mus musculus; test: Inhibition of IR expression in Balb/C mouse kidney assessed as reduction in IR-B transcript at 6.0 umol/kg, ip administered thrice a week for 2 weeks measured 48 hrs after last dose […]; type: functional, organism-based; procedure, shortened: as §1
[6] = system: Mus musculus; test: Inhibition of IR expression in Balb/C mouse kidney assessed as reduction in IR-B transcript at 1.5 umol/kg, ip administered thrice a week for 2 weeks measured 48 hrs after last dose […]; type: functional, organism-based; procedure, shortened: as §1
[7] = system: Mus musculus; test: Inhibition of IR expression in Balb/C mouse liver assessed as upregulation of IR-A transcript at 1.5 umol/kg, ip administered thrice a week for 2 weeks measured 48 hrs after last dose by quantitative RT-PCR analysis
[8] = system: Mus musculus; test: Inhibition of IR expression in Balb/C mouse kidney assessed as upregulation of IR-A transcript at 6.0 umol/kg, ip administered thrice a week for 2 weeks measured 48 hrs after last dose […]; type: functional, organism-based; procedure, shortened: as §1
[9] = system: Mus musculus; test: Acute toxicity in Balb/C mouse assessed as change in spleen weight at 1.5 to 6.0 umol/kg, ip administered thrice a week for 2 weeks measured 48 hrs after last dose; type: organism-based; settings: in vivo; procedure, shortened: as §2
[10] = system: Mus musculus; test: Inhibition of IR expression in Balb/C mouse liver assessed as upregulation of IR-A transcript at 6.0 umol/kg, ip administered thrice a week for 2 weeks measured 48 hrs after last dose by quantitative RT-PCR analysis
[11] = system: Mus musculus; test: Inhibition of IR expression in Balb/C mouse liver assessed as reduction in IR-B transcript at 6.0 umol/kg, ip administered thrice a week for 2 weeks measured 48 hrs after last dose […]; type: functional, organism-based; procedure, shortened: as §1
[12] = system: Mus musculus; test: Acute toxicity in Balb/C mouse assessed as change in liver weight at 1.5 to 6.0 umol/kg, ip administered thrice a week for 2 weeks measured 48 hrs after last dose; type: organism-based; settings: in vivo; procedure, shortened: as §2
[13] = system: Mus musculus; test: Inhibition of IR expression in Balb/C mouse adipose tissue assessed as reduction in IR-B transcript at 6.0 umol/kg, ip administered thrice a week for 2 weeks measured 48 hrs after last dose […]; type: functional; procedure, shortened: as §1
[14] = system: Mus musculus; test: Inhibition of IR expression in Balb/C mouse kidney assessed as upregulation of IR-A transcript at 1.5 umol/kg, ip administered thrice a week for 2 weeks measured 48 hrs after last dose […]; type: functional, organism-based; procedure, shortened: as §1
[15] = system: Mus musculus; test: Toxicity in Balb/C mouse assessed as change in serum ALT levels at 40 mg/kg, ip administered thrice a week for 2 weeks measured 48 hrs after last dose; type: organism-based; parameters: dose 40 mg/kg, route intraperitoneal; settings: in vivo
Procedure, shortened: (§3)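 Male Balb/c mice, 6–8 wk, n=4/group, received compound i.p. in PBS (10 ul/g) 3x/wk for 2 wk. Body weight was monitored throughout. At 48 h after the last dose, mice were anesthetized with isoflurane and bled by cardiac puncture. Serum AST, ALT, BUN, bilirubin, glucose and triglycerides were compared with the saline group. ALT rise below 2x normal was counted as absent.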

[16] = system: Mus musculus; test: Toxicity in Balb/C mouse assessed as change in body weight at 40 mg/kg, ip administered thrice a week for 2 weeks measured 48 hrs after last dose; type: organism-based; parameters: dose 40 mg/kg, route intraperitoneal; settings: in vivo; procedure, shortened: as §3
[17] = system: Mus musculus; test: Inhibition of PTEN expression in Balb/C mouse kidney at 40 mg/kg, ip administered thrice a week for 2 weeks measured 48 hrs after last dose by Western blot analysis; type: functional, organism-based; parameters: dose 40 mg/kg
Procedure, shortened: (§4)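 Male Balb/c mice, 6–8 wk, n=4/group, dosed i.p. in PBS 3x/wk for 2 wk and killed 48 h after the last dose. Tissue was homogenized in RIPA buffer with protease inhibitors, and protein was measured by Lowry assay. Lysates were run on 10% PAGE and blotted to PVDF. Blots were probed with rabbit anti-PTEN (1:1000) and HRP anti-rabbit (1:2500), with ECL detection.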

[18] = system: Mus musculus; test: Toxicity in Balb/C mouse assessed as change in serum AST levels at 40 mg/kg, ip administered thrice a week for 2 weeks measured 48 hrs after last dose; type: organism-based; parameters: dose 40 mg/kg, route intraperitoneal; settings: in vivo; procedure, shortened: as §3
[19] = system: Mus musculus; test: Toxicity in Balb/C mouse assessed as change in serum glucose levels at 40 mg/kg, ip administered thrice a week for 2 weeks measured 48 hrs after last dose; type: organism-based; parameters: dose 40 mg/kg, route intraperitoneal; settings: in vivo; procedure, shortened: as §3
[20] = system: Mus musculus; test: Toxicity in Balb/C mouse assessed as change in blood urea nitrogen levels at 40 mg/kg, ip administered thrice a week for 2 weeks measured 48 hrs after last dose; type: organism-based; parameters: dose 40 mg/kg, route intraperitoneal; settings: in vivo; procedure, shortened: as §3
[21] = system: Mus musculus; test: Inhibition of PTEN expression in Balb/C mouse liver at 40 mg/kg, ip administered thrice a week for 2 weeks measured 48 hrs after last dose by Western blot analysis; type: functional, organism-based; parameters: dose 40 mg/kg; procedure, shortened: as §4
[22] = system: Mus musculus; test: Toxicity in Balb/C mouse assessed as change in serum bilirubin levels at 40 mg/kg, ip administered thrice a week for 2 weeks measured 48 hrs after last dose; type: organism-based; parameters: dose 40 mg/kg, route intraperitoneal; settings: in vivo; procedure, shortened: as §3
[23] = system: Mus musculus; test: Toxicity in Balb/C mouse assessed as change in serum triglyceride levels at 40 mg/kg, ip administered thrice a week for 2 weeks measured 48 hrs after last dose; type: organism-based; parameters: dose 40 mg/kg, route intraperitoneal; settings: in vivo; procedure, shortened: as §3
[24] = system: BCL1; test: Inhibition of PTEN expression in mouse BCL1 cells after 62 hrs by Western blotting; type: functional, cell-based; settings: BCL1, 62 h
Procedure, shortened: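 BCL1 cells were grown in DMEM with 10% FBS at 37 °C, 5% CO2. Compound was delivered to 2×10^6 cells by electroporation (200 V, 1000 uF, 13 ohms), and cells were harvested 62 h later. Western blot of RIPA lysates used rabbit anti-PTEN and anti-CD40 (1:1000) with HRP secondary and ECL detection. PTEN was normalized to CD40. n=3, mean ± SD.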

With `Cc1cn(CC(=O)N(CCNC(=O)CN(CCNC(=O)CN(CCNC(=O)CN(CCNC(=O)CN(CCNC(=O)CN(CCNC(=O)CN(CCNC(=O)CN(CCNC(=O)CN(CCNC(=O)CN(CCNC(=O)CN(CCNC(=O)CN(CCN)C(=O)Cn2ccc(N)nc2=O)C(=O)Cn2cnc3c(N)ncnc32)C(=O)Cn2ccc(N)nc2=O)C(=O)Cn2cnc3c(N)ncnc32)C(=O)Cn2cnc3c(=O)[nH]c(N)nc32)C(=O)Cn2cnc3c(N)ncnc32)C(=O)Cn2cc(C)c(=O)[nH]c2=O)C(=O)Cn2cnc3c(=O)[nH]c(N)nc32)C(=O)Cn2cnc3c(N)ncnc32)C(=O)Cn2ccc(N)nc2=O)C(=O)Cn2cnc3c(N)ncnc32)CC(=O)NCCN(CC(=O)NCCN(CC(=O)NCCN(CC(=O)N[C@@H](CCCCN)C(N)=O)C(=O)Cn2cnc3c(=O)[nH]c(N)nc32)C(=O)Cn2cnc3c(N)ncnc32)C(=O)Cn2cc(C)c(=O)[nH]c2=O)c(=O)[nH]c1=O` the IC50 [1] was 900 nM.
In the case of `COCCO[C@@H]1[C@H](OP(=O)(S)OC[C@H]2O[C@@H](n3cnc4c(N)ncnc43)[C@H](OCCOC)[C@@H]2O)[C@@H](COP(=O)(S)O[C@H]2[C@@H](OCCOC)[C@H](n3ccc(N)nc3=O)O[C@@H]2COP(=O)(S)O[C@H]2[C@@H](OCCOC)[C@H](n3cnc4c(N)ncnc43)O[C@@H]2COP(=O)(S)O[C@H]2[C@@H](OCCOC)[C@H](n3ccc(N)nc3=O)O[C@@H]2COP(=O)(S)O[C@H]2[C@@H](OCCOC)[C@H](n3cnc4c(=O)[nH]c(N)nc43)O[C@@H]2COP(=O)(S)O[C@H]2[C@@H](OCCOC)[C@H](n3cnc4c(=O)[nH]c(N)nc43)O[C@@H]2COP(=O)(S)O[C@H]2[C@@H](OCCOC)[C@H](n3ccc(N)nc3=O)O[C@@H]2COP(=O)(S)O[C@H]2C[C@H](n3cc(C)c(=O)[nH]c3=O)O[C@@H]2COP(=O)(S)O[C@H]2[C@@H](OCCOC)[C@H](n3ccc(N)nc3=O)O[C@@H]2COP(=O)(S)O[C@H]2[C@@H](OCCOC)[C@H](n3ccc(N)nc3=O)O[C@@H]2COP(=O)(S)O[C@H]2C[C@H](n3cc(C)c(=O)[nH]c3=O)O[C@@H]2COP(=O)(S)O[C@H]2[C@@H](OCCOC)[C@H](n3cnc4c(=O)[nH]c(N)nc43)O[C@@H]2COP(=O)(S)O[C@H]2C[C@H](n3cc(C)c(=O)[nH]c3=O)O[C@@H]2COP(=O)(S)O[C@H]2[C@@H](OCCOC)[C@H](n3ccc(N)nc3=O)O[C@@H]2COP(=O)(S)O[C@H]2[C@@H](OCCOC)[C@H](n3cnc4c(N)ncnc43)O[C@@H]2COP(=O)(S)O[C@H]2C[C@H](n3cc(C)c(=O)[nH]c3=O)O[C@@H]2COP(=O)(S)O[C@H]2[C@@H](OCCOC)[C@H](n3ccc(N)nc3=O)O[C@@H]2COP(=O)(S)O[C@H]2[C@@H](OCCOC)[C@H](n3ccc(N)nc3=O)O[C@@H]2COP(=O)(S)O[C@H]2[C@@H](OCCOC)[C@H](n3cnc4c(N)ncnc43)O[C@@H]2CO)O[C@H]1n1ccc(N)nc1=O` (some centres undefined), the Activity [2] is reported as “Active”, the Activity [3] is reported as “Non-toxic” and the Activity [4] is reported as “Non-toxic”. For the same molecule, the Activity [5] was “inactive”, the Activity [6] was “inactive” and the Activity [7] was “Active”. The Activity [8] was “Active”, the Activity [9] was “Non-toxic” and the Activity [10] was “Active”. For the same molecule, the Activity [11] was “Active”, the Activity [12] was “Non-toxic” and the Activity [13] was “Active”. For the same molecule, the Activity [14] was “Active”.
With `COCCO[C@@H]1[C@H](OP(=O)(S)OC[C@H]2O[C@@H](n3cc(C)c(=O)[nH]c3=O)C[C@@H]2OP(=O)(S)OC[C@H]2O[C@@H](n3ccc(N)nc3=O)[C@H](OCCOC)[C@@H]2OP(=O)(S)OC[C@H]2O[C@@H](n3cnc4c(N)ncnc43)[C@H](OCCOC)[C@@H]2OP(=O)(S)OC[C@H]2O[C@@H](n3cnc4c(=O)[nH]c(N)nc43)[C@H](OCCOC)[C@@H]2OP(=O)(S)OC[C@H]2O[C@@H](n3ccc(N)nc3=O)[C@H](OCCOC)[C@@H]2OP(=O)(S)OC[C@H]2O[C@@H](n3cnc4c(N)ncnc43)[C@H](OCCOC)[C@@H]2OP(=O)(S)OC[C@H]2O[C@@H](n3ccc(N)nc3=O)[C@H](OCCOC)[C@@H]2OP(=O)(S)OC[C@H]2O[C@@H](n3cnc4c(N)ncnc43)[C@H](OCCOC)[C@@H]2OP(=O)(S)OC[C@H]2O[C@@H](n3cc(C)c(=O)[nH]c3=O)C[C@@H]2OP(=O)(S)OC[C@H]2O[C@@H](n3ccc(N)nc3=O)[C@H](OCCOC)[C@@H]2OP(=O)(S)OC[C@H]2O[C@@H](n3cc(C)c(=O)[nH]c3=O)C[C@@H]2OP(=O)(S)OC[C@H]2O[C@@H](n3cnc4c(N)ncnc43)[C@H](OCCOC)[C@@H]2OP(=O)(S)OC[C@H]2O[C@@H](n3ccc(N)nc3=O)[C@H](OCCOC)[C@@H]2OP(=O)(S)OC[C@H]2O[C@@H](n3cnc4c(N)ncnc43)[C@H](OCCOC)[C@@H]2OP(=O)(S)OC[C@H]2O[C@@H](n3cnc4c(N)ncnc43)[C@H](OCCOC)[C@@H]2OP(=O)(S)OC[C@H]2O[C@@H](n3cnc4c(=O)[nH]c(N)nc43)[C@H](OCCOC)[C@@H]2OP(=O)(S)OC[C@H]2O[C@@H](n3cnc4c(N)ncnc43)[C@H](OCCOC)[C@@H]2OP(=O)(S)OC[C@H]2O[C@@H](n3cnc4c(N)ncnc43)[C@H](OCCOC)[C@@H]2OP(=O)(S)OC[C@H]2O[C@@H](n3cnc4c(N)ncnc43)[C@H](OCCOC)[C@@H]2O)[C@@H](CO)O[C@H]1n1ccc(N)nc1=O` (some centres undefined) the Activity [15] was “Non-toxic”, the Activity [16] was “Non-toxic” and the inhibition [17] was “inactive”. For the same molecule, the Activity [18] was “Non-toxic”, the Activity [19] was “Non-toxic” and the Activity [20] was “Non-toxic”. For the same molecule, the inhibition [21] was “inactive”, the Activity [22] was “Non-toxic” and the Activity [23] was “Non-toxic”. For the same molecule, the IC50 [24] was 1000 nM.
